Data as given in ChEMBL document CHEMBL1135571, “Synthesis and optimization of a new family of type 3 17 beta-hydroxysteroid dehydrogenase inhibitors by parallel liquid-phase chemistry” (J Med Chem, 2002).
Several values for one entry are separate records, joined by “and”; a condition that tells them apart may be missing. Equal entries are not always repeated.

Legend:
[1] = Proliferative activity against Shionogi(AR+) cells at 0.1 uM concentration; type: functional
[2] = Proliferative activity against Shionogi(AR+) cells at 1 uM concentration; type: functional
[3] = target: T1, 17-beta-hydroxysteroid dehydrogenase type 3 (Homo sapiens, UniProt P37058); assay: The ability to inhibit the Type-3 17-beta- hydroxysteroid dehydrogenase activity in transfected human embryonic kidney (HEK)-293 cells experiment 3; type: cell-based, HEK293
T1 sequence (P37058 whole entry): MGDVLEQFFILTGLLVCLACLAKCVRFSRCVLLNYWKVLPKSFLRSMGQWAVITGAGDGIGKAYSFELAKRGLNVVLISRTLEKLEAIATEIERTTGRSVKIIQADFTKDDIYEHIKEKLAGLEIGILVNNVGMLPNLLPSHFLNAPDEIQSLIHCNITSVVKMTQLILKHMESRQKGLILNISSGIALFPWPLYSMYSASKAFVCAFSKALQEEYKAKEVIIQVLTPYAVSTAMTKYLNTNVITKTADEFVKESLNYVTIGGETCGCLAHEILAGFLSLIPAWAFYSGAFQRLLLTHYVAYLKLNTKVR
Procedure, shortened: (§1)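 Type 3 17β-HSD expressed by calcium phosphate transfection in HEK-293 cells. Cells sonicated in 50 mM sodium phosphate pH 7.4 with 20% glycerol and 1 mM EDTA, then spun at 10 000g for 1 h; the 100 000g microsomal pellet is the enzyme source. Assay at 37 °C in the same buffer with 5 mM NADPH and 0.05 μM [14C]Δ4-dione. Labeled testosterone formed is measured; […].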

[4] = Proliferative activity against Shionogi (AR+) cells at 1 uM concentration; type: functional
[5] = Proliferative activity against Shionogi (AR+) cells at 0.1 uM concentration; type: functional
[6] = target: T1, 17-beta-hydroxysteroid dehydrogenase type 3; assay: The ability to inhibit the Type-3 17-beta- hydroxysteroid dehydrogenase activity in transfected human embryonic kidney (HEK)-293 cells experiment 2; type: cell-based, HEK293; procedure, shortened: as §1
[7] = target: T1, 17-beta-hydroxysteroid dehydrogenase type 3; assay: Concentration to inhibit 50% activity of the Type-3 17-beta- hydroxysteroid dehydrogenase
Procedure, shortened: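 Microsomal fraction from HEK-293 cells transfected with type 3 17β-HSD, prepared by sonication and differential centrifugation (10 000g, then 100 000g) in 50 mM sodium phosphate pH 7.4, 20% glycerol, 1 mM EDTA. Incubated at 37 °C with 5 mM NADPH, 0.05 μM [14C]Δ4-dione and a range of inhibitor concentrations. Labeled testosterone formed is measured; IC50 is computed from the 50% inhibition point.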

[8] = target: T1, 17-beta-hydroxysteroid dehydrogenase type 3; assay: Ability to inhibit the Type-3 17-beta- hydroxysteroid dehydrogenase activity transfected in human embryonic kidney (HEK)-293 cells experiment 2; type: cell-based, HEK293
[9] = target: T1, 17-beta-hydroxysteroid dehydrogenase type 3; assay: Ability to inhibit the Type-3 17-beta- hydroxysteroid dehydrogenase activity transfected in human embryonic kidney (HEK)-293 cells experiment 3; type: cell-based, HEK293

| SMILES | inhibition at 0.1 µM [1] [%] | inhibition at 1 µM [2] [%] | inhibition at 1 µM [4] [%] | inhibition at 0.1 µM [5] [%] | IC50 [7] | also measured |
| --- | --- | --- | --- | --- | --- | --- |
| C[C@]12CC[C@](O)(Cc3ccccc3)CC1CC[C@@H]1[C@@H]2CC[C@]2(C)C(=O)CC[C@@H]12 (stereo partly drawn) | 27 | 100 | – | – | – | IC50 [3]: 98 nM |
| CCCCCCCCN(C[C@@]1(O)CC[C@@]2(C)C(CC[C@@H]3[C@@H]2CC[C@]2(C)C(=O)CC[C@@H]32)C1)C(=O)C1CC1 (stereo partly drawn) | – | – | 0 | 0 | – | IC50 [6]: 57 nM |
| C[C@]12CC[C@](O)(CN(CC3CCCCC3)C(=O)C3CC3)CC1CC[C@@H]1[C@@H]2CC[C@]2(C)C(=O)CC[C@@H]12 (stereo partly drawn) | – | – | 0 | 1 | 85 nM | – |
| CCCCN(CC1C2CC3CC(C2)CC1C3)C[C@@]1(O)CC[C@@]2(C)C(CC[C@@H]3[C@@H]2CC[C@]2(C)C(=O)CC[C@@H]32)C1 (stereo partly drawn) | 3 | 7 | – | – | 80 nM | – |
| C[C@]12CC[C@@]3(CC1CC[C@@H]1[C@@H]2CC[C@]2(C)C(=O)CC[C@@H]12)CN(CC(CN1CCOCC1)OC(=O)CCC1CCCC1)C(=O)O3 (stereo partly drawn) | 4 | 6 | – | – | 74 nM | – |
| CCCC(=O)N(CC1C2CC3CC(C2)CC1C3)C[C@@]1(O)CC[C@@]2(C)C(CC[C@@H]3[C@@H]2CC[C@]2(C)C(=O)CC[C@@H]32)C1 (stereo partly drawn) | – | – | 96 | 7 | 35 nM and 57 nM | – |
| C[C@]12CCC(=O)C=C1CC[C@@H]1[C@@H]2CC[C@]2(C)C(=O)CC[C@@H]12 [ANDROSTENEDIONE] | – | – | – | – | – | IC50 [8]: 650 nM; IC50 [9]: 489 nM |
| C[C@]12CC[C@@H](O)C[C@H]1CC[C@@H]1[C@@H]2CC[C@]2(C)C(=O)CC[C@@H]12 [ETIOCHOLANOLONE] | 14 | 2 | – | – | – | IC50 [3]: 182 nM |
